According to ChEMBL document CHEMBL1121913, “Inactivation of liver alcohol dehydrogenases and inhibition of ethanol metabolism by ambivalent active-site-directed reagents” (J Med Chem, 1981):

What was measured:
Mus musculus [1] = assay: In vivo inhibition of recovery of rotarod performance in mice at a dose of 0.48 mM/kg; type: functional
Method in brief: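 Mice trained to hang on a 2-cm rod rotating at 7 rpm, two 15-min periods. Reagent given ip 22 h before ethanol 3 g/kg; five mice per dose, five vehicle controls. Impairment = 100(15 − minutes on rod)/15, probit-transformed; t1/2 for regaining 50% performance by regression. Inhibition = [t1/2(treated) − t1/2(control)]/t1/2(treated).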

[2] = biological target: T1, Alcohol dehydrogenase (Equus caballus) (UniProt P00327+P00328); assay: The compound was tested for the ability to inactivate horse liver alcohol dehydrogenase in the presence of 1 mM NAD+; second order rate constant M-1 min-1
Mus musculus [3] = assay: In vivo inhibition of ADH activity in mice liver at a dose of 0.48 mmol/kg; type: functional
Method in brief: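 Male Swiss-Webster mice (20–25 g), fed, given one ip dose of reagent suspended in sterile 0.9% saline, then ethanol 3 g/kg ip (40% w/v in saline) 22–24 h later. Liver removed once blood ethanol approached zero, chilled, homogenized, clarified by centrifugation. ADH activity taken as initial-velocity difference, ethanol/NAD⁺ assay minus same assay with 10 mM pyrazole, per mg protein. Four or five mice per group.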

Rattus norvegicus [4] = assay: In vivo inhibition of rate of ethanol metabolism in rats at dose 0.48 mmol/kg; type: functional
Method in brief: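 Rats (male Sprague-Dawley, fed) pretreated ip with reagent suspended in saline 22–24 h before ethanol 2 g/kg ip. Serial 5 µL tail-vein samples, Ba(OH)₂/ZnSO₄ deproteinization with 1-propanol internal standard, GC-FID. Metabolic rate = blood-ethanol decline slope × ratio of dose to extrapolated zero-time blood level. Two rats per experiment.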

Rattus norvegicus [5] = assay: In vivo inhibition of ADH activity in rat liver at a dose of 0.48 mM/kg; type: functional
Method in brief: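 Fed male Sprague-Dawley rats (160–200 g) received a single ip saline-suspended reagent dose, then ethanol 2 g/kg ip (40% w/v in saline) 22–24 h afterwards. Liver excised when blood ethanol neared zero, homogenized on ice, centrifuged. Activity = initial rate with ethanol and NAD⁺ minus rate in control assay containing 10 mM pyrazole, expressed per mg protein. Two rats per experiment.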

[6] = Toxic effect in mice was determined in vivo; type: toxicity, organism-based; conditions: mouse
Method in brief: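 Male Swiss-Webster mice (20–25 g); single i.p. dose of compound suspended in sterile 0.9% saline. Acute lethality scored over 24 h; LD₅₀ with limits at p ≤ 0.05 from three doses on 15 mice.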

Mus musculus [7] = assay: In vivo inhibition of rate of ethanol metabolism in mice at dose 0.48 mmol/kg; type: functional
Method in brief: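 Mice (male Swiss-Webster, fed) dosed ip with reagent in saline 22–24 h before ethanol 3 g/kg ip. Tail-vein blood (5 µL) deproteinized with Ba(OH)₂/ZnSO₄, 1-propanol internal standard, analyzed by GC with flame-ionization detection. Elimination slope fitted excluding absorption (1–2 h), multiplied by r (dose / theoretical zero-time blood level) to give metabolic rate. Four or five mice per group.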

[8] = Toxic effect in rats was determined in vivo; type: toxicity, organism-based; conditions: rat
Method in brief: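 Male Sprague-Dawley rats (160–200 g), two per dose; single i.p. dose of compound suspended in sterile 0.9% saline. Acute lethality scored over 24 h after dosing.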

[9] = biological target: T1, Alcohol dehydrogenase (Equus caballus); assay: The compound was tested for the ability to inactivate horse liver alcohol dehydrogenase in the presence of 1 mM NAD+k
[10] = The compound was tested for the ability to inactivate rat liver alcohol dehydrogenase in the presence of 1 mM NAD+K
Method in brief: (§1)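 Rat liver enzyme purified 15-fold ((NH₄)₂SO₄ 35–75%, DEAE-cellulose). Inactivation with 0.2 mM reagent, 0.1 M pyrophosphate buffer pH 8, 25 °C, enzyme near 0.2 mg/mL; NAD⁺ preincubated 1 min with enzyme before reagent addition. Apparent second-order constants computed on assumption of first-order dependence on reagent.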

[11] = The compound was tested for the ability to inactivate mouse liver alcohol dehydrogenase in the absence of NAD+K
Method in brief: (§2)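 Mouse liver ADH, fourfold purified ((NH₄)₂SO₄ 45–65% cut, DEAE-cellulose), incubated at about 0.2 mg/mL with 0.2 mM reagent in 0.1 M Na₂P₂O₇ pH 8, 25 °C; coenzyme, when present, added 1 min before inactivator. Apparent second-order rate constant derived assuming reaction first order in reagent.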

[12] = The compound was tested for the ability to inactivate mouse liver alcohol dehydrogenase in the presence of 1 mM NAD+K; method in brief: as §2
[13] = biological target: T2, Alcohol dehydrogenase (Homo sapiens) (UniProt P07327+P08319+P00325+P00326+P40394+P11766+P28332); assay: The compound was tested for the ability to inactivate human liver alcohol dehydrogenase in the presence of 1 mM NAD+k
Method in brief: (§3)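 Human liver ADH, purified on carboxymethyl- and DEAE-cellulose plus (NH₄)₂SO₄ (60%) with 5% ethanol throughout, ethanol dialysed out. Inactivation at 25 °C in 0.1 M Na₂P₂O₇, pH 8, enzyme about 0.2 mg/mL, 0.2 mM reagent; NAD⁺ added 1 min before reagent where used. Apparent second-order constant calculated assuming first order in reagent.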

[14] = biological target: T1, Alcohol dehydrogenase (Equus caballus); assay: The compound was tested for the ability to inactivate horse liver alcohol dehydrogenase in the absence of NAD+k
[15] = biological target: T2, Alcohol dehydrogenase (Homo sapiens); assay: The compound was tested for the ability to inactivate human liver alcohol dehydrogenase in the absence of NAD+K; method in brief: as §3
[16] = The compound was tested for the ability to inactivate rat liver alcohol dehydrogenase in the absence of NAD+K; method in brief: as §1
[17] = biological target: T1, Alcohol dehydrogenase (Equus caballus); assay: The compound was tested for the ability to inactivate horse liver alcohol dehydrogenase in the presence of 0.2 mM NAD+K
[18] = biological target: T1, Alcohol dehydrogenase (Equus caballus); assay: The compound was tested for the ability to inactivate horse liver alcohol dehydrogenase in the presence of 1 mM NAD+K

SMILES | Inhibition (Mus musculus [1]) | Activity [2] | inhibition in vivo at 480 µmol/kg (Mus musculus [3]) | inhibition in vivo at 480 µmol/kg (Rattus norvegicus [4]) | Inhibition (Rattus norvegicus [5]) | LD50 [6] | inhibition in vivo at 480 µmol/kg (Mus musculus [7]) | LD50 [8] | Rate constant [9] | Rate constant [10] | Rate constant [11] | Rate constant [12] | Rate constant [13] | Rate constant [14] | Rate constant [15] | Rate constant [16] | Rate constant [17] | Rate constant [18]
CC(=O)Nc1ccc(CCCC(N)=O)cc1 | 60% | 1500 | 43% | 0% | 8% | > 480 µmol/kg | 60% | > 480 µmol/kg | – | – | – | – | – | – | – | – | – | –
O=C(CBr)Nc1ccc(Oc2ccc(C(=O)O)cc2)cc1 | – | – | – | – | – | – | – | – | 17 M⁻¹ min⁻¹ | 23 M⁻¹ min⁻¹ | 173 M⁻¹ min⁻¹ | 11 M⁻¹ min⁻¹ | 290 M⁻¹ min⁻¹ | 320 M⁻¹ min⁻¹ | 26 M⁻¹ min⁻¹ | 69 M⁻¹ min⁻¹ | – | –
O=C(O)CCCCCCNC(=O)CBr | – | – | – | – | – | – | – | – | 0.5 M⁻¹ min⁻¹ | 0.8 M⁻¹ min⁻¹ | 7.6 M⁻¹ min⁻¹ | – | 8.3 M⁻¹ min⁻¹ | 5.9 M⁻¹ min⁻¹ | 6.7 M⁻¹ min⁻¹ | 11 M⁻¹ min⁻¹ | – | –
O=C(O)CCCCCCCCNC(=O)CBr | – | – | – | – | – | – | – | – | 4.9 M⁻¹ min⁻¹ | 12 M⁻¹ min⁻¹ | 4.9 M⁻¹ min⁻¹ | – | 240 M⁻¹ min⁻¹ | 10 M⁻¹ min⁻¹ | 23 M⁻¹ min⁻¹ | 12 M⁻¹ min⁻¹ | – | –
O=C(O)CCCCCCCNC(=O)CBr | – | – | – | – | – | – | – | – | 7.2 M⁻¹ min⁻¹ | 4 M⁻¹ min⁻¹ | 4.9 M⁻¹ min⁻¹ | – | 50 M⁻¹ min⁻¹ | 6.3 M⁻¹ min⁻¹ | 6.7 M⁻¹ min⁻¹ | 12 M⁻¹ min⁻¹ | – | –
O=C(CBr)Nc1ccc(-c2ccc(C(=O)O)cc2)cc1 | – | – | – | – | – | – | – | – | 24 M⁻¹ min⁻¹ | 25 M⁻¹ min⁻¹ | 43 M⁻¹ min⁻¹ | 6.3 M⁻¹ min⁻¹ | 3500 M⁻¹ min⁻¹ | 140 M⁻¹ min⁻¹ | 50 M⁻¹ min⁻¹ | 29 M⁻¹ min⁻¹ | – | –
NC(=O)CCCc1ccc(NC(=O)CCl)cc1 | – | – | – | – | – | – | – | – | – | – | – | – | – | – | – | – | 1.6 M⁻¹ min⁻¹ | 2.5 M⁻¹ min⁻¹
